# In ChEMBL document CHEMBL1154647, “Synthesis, spectral characterization and biological evaluation of phosphorylated derivatives of galanthamine” (Eur J Med Chem, 2010):
# Assays:
# Escherichia coli [1] = assay: Antibacterial activity against Escherichia coli at 1 mg/mL after 18 hrs by disc diffusion assay; format: functional; conditions: read-out: IZ
# Outline: (§1)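 Bacteria were grown in nutrient broth at 37 °C for 18 h on a rotary shaker at 150 rpm. Compounds were dissolved in DMF. Nutrient agar plates were dried at 35–36 °C for about 30 min, and test strains were spread on the surface. Discs were applied, and plates were inverted and incubated at 37 °C. A DMF blank was run.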
# Escherichia coli [2] = assay: Antibacterial activity against Escherichia coli at 2 mg/mL after 18 hrs by disc diffusion assay; format: functional; conditions: read-out: IZ; outline: as §1
# Brain [3] = assay: Antioxidant activity in Wistar rat brain assessed as reduction in glutathione content; format: functional, tissue-based
# Outline: (§2)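 Wistar rat brain was homogenised 1:40 (w/v) in 0.1 M phosphate buffer, pH 7.4, with 1 mM EDTA. Total glutathione (GSH + GSSG) and reduced GSH were assayed spectrophotometrically from optical density, using net rate against a standard-curve slope and intercept, times a dilution factor. Homogenate protein was measured by the Lowry method.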
# Bacillus subtilis [4] = assay: Antibacterial activity against Bacillus subtilis after 18 hrs; format: functional
# Bacillus subtilis [5] = assay: Antibacterial activity against Bacillus subtilis at 1 mg/mL after 18 hrs by disc diffusion assay; format: functional; conditions: read-out: IZ; outline: as §1
# [6] = Inhibition of superoxide dismutase in Wistar rat brain; format: tissue-based
# Bacillus subtilis [7] = assay: Antibacterial activity against Bacillus subtilis at 2 mg/mL after 18 hrs by disc diffusion assay; format: functional; conditions: read-out: IZ; outline: as §1
# Staphylococcus aureus [8] = assay: Antibacterial activity against Staphylococcus aureus after 18 hrs; format: functional
# Klebsiella pneumoniae [9] = assay: Antibacterial activity against Klebsiella pneumoniae after 18 hrs; format: functional
# Klebsiella pneumoniae [10] = assay: Antibacterial activity against Klebsiella pneumoniae at 2 mg/mL after 18 hrs by disc diffusion assay; format: functional; conditions: read-out: IZ; outline: as §1
# Catalase = biological target: T1, Catalase (Rattus norvegicus, UniProt P04762); assay: Inhibition of catalase in Wistar rat brain
# T1 sequence (P04762 whole entry): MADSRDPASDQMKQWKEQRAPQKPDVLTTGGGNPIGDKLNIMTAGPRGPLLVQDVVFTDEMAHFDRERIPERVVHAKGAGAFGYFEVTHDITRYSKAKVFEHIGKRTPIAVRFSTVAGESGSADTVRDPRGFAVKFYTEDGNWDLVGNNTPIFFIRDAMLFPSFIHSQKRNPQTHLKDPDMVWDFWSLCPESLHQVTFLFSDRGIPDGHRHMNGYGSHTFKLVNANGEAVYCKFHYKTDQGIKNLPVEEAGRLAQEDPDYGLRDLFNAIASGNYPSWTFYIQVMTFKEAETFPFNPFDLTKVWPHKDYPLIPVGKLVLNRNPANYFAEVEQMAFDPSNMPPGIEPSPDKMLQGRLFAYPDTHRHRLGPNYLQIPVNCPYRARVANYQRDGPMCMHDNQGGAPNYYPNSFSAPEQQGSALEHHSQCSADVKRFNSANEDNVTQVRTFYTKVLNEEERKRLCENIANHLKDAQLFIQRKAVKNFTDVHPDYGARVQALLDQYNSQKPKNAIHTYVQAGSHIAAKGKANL
# Brain [11] = assay: Antioxidant activity in Wistar rat brain assessed as lipid peroxidation; format: functional, tissue-based
# Staphylococcus aureus [12] = assay: Antibacterial activity against Staphylococcus aureus at 1 mg/mL after 18 hrs by disc diffusion assay; format: functional; conditions: read-out: IZ; outline: as §1
# Brain [13] = assay: Antioxidant activity in Wistar rat brain assessed as glutathione content; format: functional; outline: as §2
# Staphylococcus aureus [14] = assay: Antibacterial activity against Staphylococcus aureus at 2 mg/mL after 18 hrs by disc diffusion assay; format: functional; conditions: read-out: IZ; outline: as §1
# Brain [15] = assay: Antioxidant activity in Wistar rat brain assessed as superoxide dismutase content; format: functional
# Brain [16] = assay: Antioxidant activity in Wistar rat brain assessed as inhibition of lipid peroxidation; format: functional, tissue-based
# Escherichia coli [17] = assay: Antibacterial activity against Escherichia coli after 18 hrs; format: functional
# Brain [18] = assay: Antioxidant activity in Wistar rat brain assessed as catalase content; format: functional
# Klebsiella pneumoniae [19] = assay: Antibacterial activity against Klebsiella pneumoniae at 1 mg/mL after 18 hrs by disc diffusion assay; format: functional; conditions: read-out: IZ; outline: as §1
SMILES,zone of inhibition at 1000 µg/mL (Escherichia coli [1]) [mm],zone of inhibition at 2000 µg/mL (Escherichia coli [2]) [mm],EC50 (Brain [3]) [µg/mL],MIC (Bacillus subtilis [4]) [µg/mL],zone of inhibition at 1000 µg/mL (Bacillus subtilis [5]) [mm],EC50 [6] [µg/mL],zone of inhibition at 2000 µg/mL (Bacillus subtilis [7]) [mm],MIC (Staphylococcus aureus [8]) [µg/mL],MIC (Klebsiella pneumoniae [9]) [µg/mL],zone of inhibition at 2000 µg/mL (Klebsiella pneumoniae [10]) [mm],EC50 (Catalase) [µg/mL],Activity (Brain [11]) [µg/mL],zone of inhibition at 1000 µg/mL (Staphylococcus aureus [12]) [mm],Activity (Brain [13]) [µg/mL],zone of inhibition at 2000 µg/mL (Staphylococcus aureus [14]) [mm],Activity (Brain [15]) [µg/mL],EC50 (Brain [16]) [µg/mL],MIC (Escherichia coli [17]) [µg/mL],Activity (Brain [18]) [µg/mL],zone of inhibition at 1000 µg/mL (Klebsiella pneumoniae [19]) [mm]
COc1ccc2c3c1O[C@H]1C[C@@H](OP(=O)(NCCO)Oc4ccc([N+](=O)[O-])cc4)C=C[C@@]31CCN(C)C2 (stereo partly drawn),1.62,4.44,1.08,0.21,1.53,2.57,4.16,0.81,0.42,5.44,4.94,72.5,1.59,4.72,3.94,29.37,2.81,0.44,284.32,2.43
COc1ccc2c3c1O[C@H]1C[C@@H](OP(=O)(Oc4ccc([N+](=O)[O-])cc4)OP(=O)(O)O)C=C[C@@]31CCN(C)C2 (stereo partly drawn),2.42,4.97,2.15,0.19,2.05,2.69,3.78,0.76,0.28,5.45,2.92,72.2,2.38,4.22,4.56,29.55,3.33,0.46,287.38,1.88
COc1ccc2c3c1O[C@H]1C[C@@H](OP(=O)(OP(=O)(O)O)N(CCCl)CCCl)C=C[C@@]31CCN(C)C2 (stereo partly drawn),1.26,4.08,2.68,0.16,2.09,1.26,4.49,0.38,0.48,3.68,2.18,74.9,1.72,4.72,4.65,28.14,1.98,0.42,278.33,1.39
COc1ccc2c3c1O[C@H]1C[C@@H](OP(=O)(OCCO)Oc4ccc([N+](=O)[O-])cc4)C=C[C@@]31CCN(C)C2 (stereo partly drawn),1.53,5.01,2.82,0.25,2.61,3.28,3.71,1.09,0.39,4.96,3.28,72.1,1.9,5.21,4.27,29.41,3.17,0.67,286.43,2.69
COc1ccc2c3c1O[C@H]1C[C@@H](OP(=O)(NCCO)N(CCCl)CCCl)C=C[C@@]31CCN(C)C2 (stereo partly drawn),1.32,3.86,1.03,0.11,2.22,1.28,3.46,0.29,0.15,4.45,1.52,72.3,1.47,4.73,4.78,29.86,1.42,0.35,287.59,1.47
O=C(N[C@H](CO)[C@H](O)c1ccc([N+](=O)[O-])cc1)C(Cl)Cl [CHLORAMPHENICOL],2.02,3.27,,0.15,1.02,,2.99,0.2,0.13,4.02,,,2.67,,3.08,,,0.25,,3.62
O=C1O[C@H]([C@@H](O)CO)C(O)=C1O [ASCORBIC ACID],,,0.98,,,0.99,,,,,,88.1,,31.34,,,1.02,,385.46,
